Source: BindingDB's records for doi:10.1016/j.bmc.2012.09.049 (University of Copenhagen, 2012)

Tests used:
[1] = target: Excitatory amino acid transporter 2 (Homo sapiens, UniProt P43004); assay: Inhibition of [3H]-D-aspartate uptake at human EAAT2 expressed in HEK293 cells after 6 mins by scintillation counting
Method in brief: (§1)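 Each transporter subtype stably expressed in its own HEK293 cell line. Inhibitor potency measured as block of [³H]-D-aspartate uptake into these cells and reported as IC₅₀ values.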

[2] = target: Excitatory amino acid transporter 1 (Homo sapiens, UniProt P43003); assay: Inhibition of [3H]-D-aspartate uptake at human EAAT1 expressed in HEK293 cells after 6 mins by scintillation counting; method in brief: as §1
[3] = target: T1, Excitatory amino acid transporter 3 (Homo sapiens, UniProt P43005); assay: Inhibition of [3H]-D-aspartate uptake at human EAAT3 expressed in HEK293 cells after 6 mins by scintillation counting; method in brief: as §1
T1 sequence (P43005 whole entry): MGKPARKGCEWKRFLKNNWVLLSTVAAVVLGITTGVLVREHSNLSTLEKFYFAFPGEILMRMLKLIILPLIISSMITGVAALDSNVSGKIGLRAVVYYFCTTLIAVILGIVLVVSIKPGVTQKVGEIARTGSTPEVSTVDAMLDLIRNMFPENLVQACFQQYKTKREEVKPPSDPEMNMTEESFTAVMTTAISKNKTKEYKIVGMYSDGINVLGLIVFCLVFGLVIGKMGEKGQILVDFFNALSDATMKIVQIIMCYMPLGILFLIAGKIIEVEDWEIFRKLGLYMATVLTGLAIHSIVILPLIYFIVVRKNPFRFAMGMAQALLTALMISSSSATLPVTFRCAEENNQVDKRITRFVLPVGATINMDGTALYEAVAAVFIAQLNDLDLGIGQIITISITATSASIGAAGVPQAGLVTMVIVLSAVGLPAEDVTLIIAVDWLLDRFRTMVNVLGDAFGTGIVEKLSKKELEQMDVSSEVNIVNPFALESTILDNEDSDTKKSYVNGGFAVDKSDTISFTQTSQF

Excitatory amino acid transporter 2, sequence (P43004 whole entry): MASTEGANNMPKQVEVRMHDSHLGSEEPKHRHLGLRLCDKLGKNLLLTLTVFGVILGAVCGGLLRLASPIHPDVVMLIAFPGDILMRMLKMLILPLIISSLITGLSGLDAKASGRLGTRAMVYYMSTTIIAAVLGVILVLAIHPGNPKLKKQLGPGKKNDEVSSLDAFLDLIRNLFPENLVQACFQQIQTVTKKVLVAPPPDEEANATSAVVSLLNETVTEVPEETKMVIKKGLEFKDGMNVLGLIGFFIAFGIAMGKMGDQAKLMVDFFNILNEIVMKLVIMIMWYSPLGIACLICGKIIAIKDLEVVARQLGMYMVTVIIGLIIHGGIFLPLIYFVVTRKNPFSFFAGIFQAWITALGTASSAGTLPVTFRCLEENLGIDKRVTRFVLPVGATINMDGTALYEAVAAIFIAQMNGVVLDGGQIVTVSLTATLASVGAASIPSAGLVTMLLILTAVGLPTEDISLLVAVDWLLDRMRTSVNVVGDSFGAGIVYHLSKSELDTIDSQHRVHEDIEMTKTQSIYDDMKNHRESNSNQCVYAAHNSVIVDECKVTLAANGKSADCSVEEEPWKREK
Excitatory amino acid transporter 1, sequence (P43003 whole entry): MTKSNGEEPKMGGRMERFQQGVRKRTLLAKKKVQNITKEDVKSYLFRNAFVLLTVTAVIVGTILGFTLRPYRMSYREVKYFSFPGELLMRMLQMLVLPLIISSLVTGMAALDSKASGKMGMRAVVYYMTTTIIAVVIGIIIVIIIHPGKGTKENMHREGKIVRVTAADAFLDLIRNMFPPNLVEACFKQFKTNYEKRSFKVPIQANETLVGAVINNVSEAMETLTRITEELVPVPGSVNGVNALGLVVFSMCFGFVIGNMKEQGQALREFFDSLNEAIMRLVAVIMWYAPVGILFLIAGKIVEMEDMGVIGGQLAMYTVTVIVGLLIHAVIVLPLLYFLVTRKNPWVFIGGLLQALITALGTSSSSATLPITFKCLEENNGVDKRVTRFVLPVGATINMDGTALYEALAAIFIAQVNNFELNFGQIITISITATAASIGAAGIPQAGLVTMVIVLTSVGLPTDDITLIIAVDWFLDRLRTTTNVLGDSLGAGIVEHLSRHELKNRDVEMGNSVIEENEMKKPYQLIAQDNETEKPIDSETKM

| Structure (SMILES) | IC50 [1] [µM] | IC50 [2] [µM] | IC50 [3] [µM] |
| --- | --- | --- | --- |
| CCN(CC)c1ccc2c(C)c(-c3ccc(C4C5=C(CC(c6ccccc6)CC5=O)OC(=N)C4C#N)cc3)c(=O)oc2c1 (configuration not stated) | > 300 | > 316 | > 300 |
| COc1ccc2c(C)c(-c3ccc(C4C5=C(CC(c6ccccc6)CC5=O)OC(=N)C4C#N)cc3)c(=O)oc2c1 (configuration not stated) | > 300 | > 316 | > 300 |
| CCN(CC)c1ccc2c(C3C4=C(CC(c5cccc6ccccc56)CC4=O)OC(=N)C3C#N)cc(=O)oc2c1 (configuration not stated) | > 300 | > 316 | > 300 |
| COc1ccc2c(C3C4=C(CC(c5ccccc5)CC4=O)OC(=N)C3C#N)cc(=O)oc2c1 (configuration not stated) | > 300 | > 316 | > 300 |
